Source: ChEMBL document CHEMBL3797186, “Single Residue Substitutions That Confer Voltage-Gated Sodium Ion Channel Subtype Selectivity in the NaV1.7 Inhibitory Peptide GpTx-1” (J Med Chem, 2016)
Positions of bridges follow the written chain, without caps; N, C: chain ends. Residues, ends and D or L forms follow the SMILES beside them.

How the values were obtained:
[1] = molecular target: Sodium channel protein type 9 subunit alpha (Homo sapiens, UniProt Q15858); assay: Inhibition of human Nav1.7 expressed in HEK293 cells assessed as inward peak current by ion-works quattro patch clamp electrophysiology method; type: cell-based
Sodium channel protein type 9 subunit alpha, sequence (Q15858 whole entry): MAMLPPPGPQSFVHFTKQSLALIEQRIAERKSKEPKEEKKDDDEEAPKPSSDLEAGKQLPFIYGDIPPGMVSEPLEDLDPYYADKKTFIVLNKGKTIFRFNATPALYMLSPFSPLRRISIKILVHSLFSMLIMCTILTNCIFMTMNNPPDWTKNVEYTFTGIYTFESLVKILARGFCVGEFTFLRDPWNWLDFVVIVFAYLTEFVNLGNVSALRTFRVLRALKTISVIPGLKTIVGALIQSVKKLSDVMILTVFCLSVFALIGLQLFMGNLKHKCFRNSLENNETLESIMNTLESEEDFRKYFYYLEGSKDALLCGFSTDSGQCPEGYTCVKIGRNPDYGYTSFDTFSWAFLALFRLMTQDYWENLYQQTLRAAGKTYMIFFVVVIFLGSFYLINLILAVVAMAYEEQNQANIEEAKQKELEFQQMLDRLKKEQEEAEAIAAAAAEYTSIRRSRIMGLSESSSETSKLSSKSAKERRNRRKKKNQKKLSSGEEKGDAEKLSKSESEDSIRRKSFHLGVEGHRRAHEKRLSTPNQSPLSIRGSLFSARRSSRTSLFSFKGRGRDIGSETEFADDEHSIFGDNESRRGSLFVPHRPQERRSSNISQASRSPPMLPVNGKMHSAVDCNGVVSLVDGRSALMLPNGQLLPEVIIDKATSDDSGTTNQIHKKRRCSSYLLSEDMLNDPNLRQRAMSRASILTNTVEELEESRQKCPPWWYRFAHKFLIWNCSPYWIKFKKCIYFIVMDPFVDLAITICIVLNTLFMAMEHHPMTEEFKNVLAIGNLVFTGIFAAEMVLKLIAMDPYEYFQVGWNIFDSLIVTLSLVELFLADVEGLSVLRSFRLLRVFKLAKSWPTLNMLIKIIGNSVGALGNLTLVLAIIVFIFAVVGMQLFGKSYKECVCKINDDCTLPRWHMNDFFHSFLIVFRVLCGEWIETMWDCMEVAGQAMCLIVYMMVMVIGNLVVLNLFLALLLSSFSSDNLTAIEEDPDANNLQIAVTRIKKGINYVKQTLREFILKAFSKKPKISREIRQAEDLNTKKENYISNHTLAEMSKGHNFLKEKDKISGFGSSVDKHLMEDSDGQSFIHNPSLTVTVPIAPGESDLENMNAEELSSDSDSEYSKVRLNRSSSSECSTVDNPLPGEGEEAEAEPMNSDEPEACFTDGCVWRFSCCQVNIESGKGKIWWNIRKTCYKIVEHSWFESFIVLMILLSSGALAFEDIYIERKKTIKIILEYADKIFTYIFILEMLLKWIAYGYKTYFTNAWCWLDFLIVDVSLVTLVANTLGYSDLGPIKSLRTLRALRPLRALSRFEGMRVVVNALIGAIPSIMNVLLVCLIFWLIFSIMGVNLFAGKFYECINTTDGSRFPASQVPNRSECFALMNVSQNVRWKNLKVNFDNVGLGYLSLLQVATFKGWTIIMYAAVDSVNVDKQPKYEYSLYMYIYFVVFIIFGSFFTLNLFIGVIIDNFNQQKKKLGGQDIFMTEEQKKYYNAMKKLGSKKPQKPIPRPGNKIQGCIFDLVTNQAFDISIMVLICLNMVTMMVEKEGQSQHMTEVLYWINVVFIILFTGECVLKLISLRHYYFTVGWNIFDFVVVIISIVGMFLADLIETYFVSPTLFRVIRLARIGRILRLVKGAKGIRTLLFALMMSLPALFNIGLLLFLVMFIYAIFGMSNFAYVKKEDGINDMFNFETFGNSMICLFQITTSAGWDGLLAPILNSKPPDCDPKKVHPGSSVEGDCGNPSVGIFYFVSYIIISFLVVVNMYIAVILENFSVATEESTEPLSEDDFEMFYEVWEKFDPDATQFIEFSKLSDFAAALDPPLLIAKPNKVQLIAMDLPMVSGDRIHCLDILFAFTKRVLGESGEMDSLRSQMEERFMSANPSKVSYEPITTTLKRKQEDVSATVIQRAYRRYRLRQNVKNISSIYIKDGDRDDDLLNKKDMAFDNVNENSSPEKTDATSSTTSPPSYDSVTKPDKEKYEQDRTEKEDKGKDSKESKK

[2] = molecular target: Sodium channel protein type 5 subunit alpha (Homo sapiens, UniProt Q14524); assay: Inhibition of human Nav1.5 expressed in HEK293 cells assessed as inward peak current by ion-works quattro patch clamp electrophysiology method; type: cell-based
Sodium channel protein type 5 subunit alpha, sequence (Q14524 whole entry): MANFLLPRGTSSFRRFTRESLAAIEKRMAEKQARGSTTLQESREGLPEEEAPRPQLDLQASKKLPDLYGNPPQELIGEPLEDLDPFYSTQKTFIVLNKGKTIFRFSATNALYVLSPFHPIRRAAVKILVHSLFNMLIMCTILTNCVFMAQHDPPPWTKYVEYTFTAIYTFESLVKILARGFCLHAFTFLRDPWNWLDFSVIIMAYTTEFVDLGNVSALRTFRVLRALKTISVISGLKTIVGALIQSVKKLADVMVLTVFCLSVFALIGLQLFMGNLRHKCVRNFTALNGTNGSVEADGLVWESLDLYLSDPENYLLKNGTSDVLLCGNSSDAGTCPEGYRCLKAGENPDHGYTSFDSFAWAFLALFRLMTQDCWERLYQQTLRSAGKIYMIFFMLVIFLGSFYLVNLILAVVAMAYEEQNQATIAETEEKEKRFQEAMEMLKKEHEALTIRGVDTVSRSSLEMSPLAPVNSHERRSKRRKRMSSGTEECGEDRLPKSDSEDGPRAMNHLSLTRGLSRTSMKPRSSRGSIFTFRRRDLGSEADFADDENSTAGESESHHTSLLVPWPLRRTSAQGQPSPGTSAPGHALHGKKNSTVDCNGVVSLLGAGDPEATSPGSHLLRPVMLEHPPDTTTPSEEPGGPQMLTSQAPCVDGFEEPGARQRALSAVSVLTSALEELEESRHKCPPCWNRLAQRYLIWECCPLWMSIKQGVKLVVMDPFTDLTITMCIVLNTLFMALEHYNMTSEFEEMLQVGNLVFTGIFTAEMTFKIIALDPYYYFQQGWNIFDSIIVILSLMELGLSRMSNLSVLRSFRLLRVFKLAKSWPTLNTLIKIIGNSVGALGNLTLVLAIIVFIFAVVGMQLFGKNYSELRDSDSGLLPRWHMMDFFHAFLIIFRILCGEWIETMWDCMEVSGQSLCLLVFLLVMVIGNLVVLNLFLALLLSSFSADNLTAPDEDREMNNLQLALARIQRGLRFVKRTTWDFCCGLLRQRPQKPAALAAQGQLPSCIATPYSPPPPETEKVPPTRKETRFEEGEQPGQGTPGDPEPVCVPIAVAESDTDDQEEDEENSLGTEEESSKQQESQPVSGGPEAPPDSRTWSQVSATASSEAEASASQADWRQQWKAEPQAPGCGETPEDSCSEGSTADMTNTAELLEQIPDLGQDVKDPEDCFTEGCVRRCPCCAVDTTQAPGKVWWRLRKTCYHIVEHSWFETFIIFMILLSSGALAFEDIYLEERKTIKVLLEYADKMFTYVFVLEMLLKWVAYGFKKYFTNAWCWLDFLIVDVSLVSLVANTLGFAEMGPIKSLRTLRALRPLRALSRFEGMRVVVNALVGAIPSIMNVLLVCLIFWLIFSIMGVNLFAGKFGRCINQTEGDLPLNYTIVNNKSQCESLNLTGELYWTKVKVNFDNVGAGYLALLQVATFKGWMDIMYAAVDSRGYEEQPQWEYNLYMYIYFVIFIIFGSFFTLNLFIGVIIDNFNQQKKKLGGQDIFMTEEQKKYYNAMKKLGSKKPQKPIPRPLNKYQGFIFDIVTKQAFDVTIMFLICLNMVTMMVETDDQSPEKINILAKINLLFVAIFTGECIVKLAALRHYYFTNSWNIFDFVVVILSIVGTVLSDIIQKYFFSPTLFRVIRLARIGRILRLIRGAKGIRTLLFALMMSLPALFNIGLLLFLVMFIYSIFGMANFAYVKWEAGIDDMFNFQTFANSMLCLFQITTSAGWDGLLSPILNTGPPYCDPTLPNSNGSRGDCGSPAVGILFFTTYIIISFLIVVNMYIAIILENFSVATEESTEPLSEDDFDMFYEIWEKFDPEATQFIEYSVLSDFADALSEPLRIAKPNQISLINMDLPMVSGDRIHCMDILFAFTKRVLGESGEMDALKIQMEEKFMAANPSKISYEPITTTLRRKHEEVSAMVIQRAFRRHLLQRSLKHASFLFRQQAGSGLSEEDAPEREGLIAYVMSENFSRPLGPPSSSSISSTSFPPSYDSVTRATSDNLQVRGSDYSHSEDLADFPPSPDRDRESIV
Summary of the method: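 Stable HEK293 line expressing human NaV1.5, recorded by population patch clamp on the IonWorks Quattro.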

SMILES | IC50 [1] | IC50 [2]
CC[C@H](C)[C@@H]1NC(=O)[C@@H]2CSSC[C@@H]3NC(=O)[C@H](C(C)C)NC(=O)[C@H](CC(C)C)NC(=O)[C@H](CC(N)=O)NC(=O)[C@@H]4CCCN4C(=O)[C@H](CCCNC(=N)N)NC(=O)[C@H](CSSC[C@H](NC(=O)[C@@H](N)CC(=O)O)C(=O)N[C@@H](CC(C)C)C(=O)NCC(=O)N[C@@H](Cc4ccccc4)C(=O)N[C@@H](CCSC)C(=O)N[C@@H](CCCNC(=N)N)C(=O)N[C@@H](CCCNC(=N)N)C(=O)N2)NC(=O)[C@H](CSSC[C@@H](C(=O)N[C@@H](CCCCN)C(=O)N[C@@H](Cc2ccc(O)cc2)C(=O)N[C@H](C(=O)N[C@@H](Cc2ccccc2)C(N)=O)C(C)C)NC(=O)[C@H](Cc2c[nH]c4ccccc24)NC(=O)[C@H](CCCCN)NC(=O)[C@H](Cc2cnc[nH]2)NC(=O)[C@H]([C@@H](C)O)NC(=O)[C@H](CCCNC(=N)N)NC(=O)[C@H](CO)NC3=O)NC(=O)[C@H](CCCCN)NC(=O)[C@H](CC(=O)O)NC(=O)[C@H](CC(N)=O)NC(=O)[C@H](CC(=O)O)NC(=O)[C@@H]2CCCN2C1=O (H-DCLGFMRRCIPDNDKCCRPNLVCSRTHKWCKYVF-NH2; disulfide 2-17, 9-23, 16-30) | 0.13 µM | > 5 µM
CC[C@H](C)[C@@H]1NC(=O)[C@H]2CSSC[C@H]3NC(=O)[C@H](C(C)C)NC(=O)[C@H](CC(C)C)NC(=O)[C@H](CC(N)=O)NC(=O)[C@@H]4CCCN4C(=O)[C@H](CCCNC(=N)N)NC(=O)[C@H](CSSC[C@H](NC(=O)[C@@H](N)CC(=O)O)C(=O)N[C@@H](CC(C)C)C(=O)NCC(=O)N[C@@H](Cc4ccccc4)C(=O)N[C@@H](CCSC)C(=O)N[C@@H](CCCNC(=N)N)C(=O)N[C@@H](CCCCN)C(=O)N2)NC(=O)[C@@H](CSSC[C@@H](C(=O)N[C@@H](CCCCN)C(=O)N[C@@H](Cc2ccc(O)cc2)C(=O)N[C@H](C(=O)N[C@@H](Cc2ccccc2)C(N)=O)C(C)C)NC(=O)[C@H](Cc2c[nH]c4ccccc24)NC(=O)[C@H](CCCCN)NC(=O)[C@H](C)NC(=O)[C@H]([C@@H](C)O)NC(=O)[C@H](CCCNC(=N)N)NC(=O)[C@H](CO)NC3=O)NC(=O)[C@H](CCCCN)NC(=O)[C@H](CC(=O)O)NC(=O)[C@H](CC(N)=O)NC(=O)[C@H](CC(=O)O)NC(=O)[C@@H]2CCCN2C1=O | 0.97 µM | > 5 µM
CC[C@H](C)[C@@H]1NC(=O)[C@@H]2CSSC[C@@H]3NC(=O)[C@H](C(C)C)NC(=O)[C@H](CC(C)C)NC(=O)[C@H](CC(N)=O)NC(=O)[C@@H]4CCCN4C(=O)[C@H](CCCNC(=N)N)NC(=O)[C@H](CSSC[C@H](NC(=O)[C@@H](N)CC(=O)O)C(=O)N[C@@H](CC(C)C)C(=O)NCC(=O)N[C@@H](Cc4ccccc4)C(=O)N[C@@H](CCSC)C(=O)N[C@@H](CCCNC(=N)N)C(=O)N[C@@H](CCCCN)C(=O)N2)NC(=O)[C@H](CSSC[C@@H](C(=O)N[C@@H](CCCCN)C(=O)N[C@@H](CCCCN)C(=O)N[C@H](C(=O)N[C@@H](Cc2ccccc2)C(N)=O)C(C)C)NC(=O)[C@H](Cc2c[nH]c4ccccc24)NC(=O)[C@H](CCCCN)NC(=O)[C@H](Cc2cnc[nH]2)NC(=O)[C@H]([C@@H](C)O)NC(=O)[C@H](CCCNC(=N)N)NC(=O)[C@H](CO)NC3=O)NC(=O)[C@H](CCCCN)NC(=O)[C@H](CC(=O)O)NC(=O)[C@H](CC(N)=O)NC(=O)[C@H](CC(=O)O)NC(=O)[C@@H]2CCCN2C1=O (H-DCLGFMRKCIPDNDKCCRPNLVCSRTHKWCKKVF-NH2; disulfide 2-17, 9-23, 16-30) | > 4.9 µM | > 5 µM
